Key:
[1] = Inhibition of beta-lactamase SHV-4 assessed as nitrocefin hydrolysis after 5 mins enzyme-compound preincubation
Procedure, shortened: (§1)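 Enzyme and inhibitor were preincubated 5 min at 37°C. The inhibitor was tested at 11 concentrations from 1 nM to 100 µM. Final enzyme concentrations were TEM-1 0.25 nM, CTX-M-15 0.35 nM, KPC-2 3 nM and SHV-4 6 nM. Nitrocefin was at 100 µM. Initial rates were read at 485 nm over the first minute. Each value is the mean of at least two independent experiments.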

[2] = Inhibition of beta-lactamase KPC-2 assessed as nitrocefin hydrolysis after 5 mins enzyme-compound preincubation; procedure, shortened: as §1
[3] = Inhibition of beta-lactamase CTX-M-15 assessed as nitrocefin hydrolysis after 5 mins enzyme-compound preincubation
[4] = Inhibition of beta-lactamase TEM- 1 assessed as nitrocefin hydrolysis after 5 mins enzyme-compound preincubation; procedure, shortened: as §1
[5] = Inhibition of beta-lactamase TEM-1 after 5 seconds incubation with nitrocefin substrate by spectrophotometry
Procedure, shortened: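 Direct competition with reporter substrate at 37°C: inhibitor concentrations were premixed with 100 µM nitrocefin, and the reaction was started with 0.25 nM purified TEM-1. Nitrocefin hydrolysis was followed spectrophotometrically at 485 nm. Initial velocity over the first 5 s was compared with the no-inhibitor control, and KI was derived by equation 2. Means of at least two independent experiments.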

[6] = biological target: T1, Beta-lactamase (Enterobacter cloacae, UniProt P05364); test: Inhibition of Enterobacter cloacae beta-lactamase P99 assessed as nitrocefin hydrolysis after 5 mins enzyme-compound preincubation
[7] = biological target: T1, Beta-lactamase; test: Inhibition of Enterobacter cloacae beta-lactamase P99 after 5 seconds incubation with nitrocefin substrate by spectrophotometry

T1 sequence (P05364 whole entry): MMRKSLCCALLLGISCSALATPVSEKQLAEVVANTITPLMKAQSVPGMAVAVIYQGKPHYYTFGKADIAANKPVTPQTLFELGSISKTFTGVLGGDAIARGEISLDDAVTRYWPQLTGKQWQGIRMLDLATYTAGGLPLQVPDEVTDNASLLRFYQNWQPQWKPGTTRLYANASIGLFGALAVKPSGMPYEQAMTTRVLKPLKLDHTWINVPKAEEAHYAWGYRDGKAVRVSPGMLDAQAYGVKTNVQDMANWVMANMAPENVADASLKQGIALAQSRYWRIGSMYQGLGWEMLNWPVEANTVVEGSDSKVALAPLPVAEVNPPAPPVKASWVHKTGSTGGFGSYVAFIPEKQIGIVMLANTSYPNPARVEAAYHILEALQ

| Ki [5] | IC50 [6] | Ki [7] | Compound | IC50 [1] | IC50 [2] | IC50 [3] | IC50 [4] |
| --- | --- | --- | --- | --- | --- | --- | --- |
| – | – | – | CC1(C)[C@H](C(=O)O)N2C(=O)C[C@H]2S1(=O)=O [SULBACTAM] | 260 nM | 57000 nM | 230 nM | 1560 nM |
| 800 nM | – | – | O=C(O)[C@H]1/C(=C/CO)O[C@@H]2CC(=O)N21 [CLAVULANIC ACID] | 4 nM | > 100000 nM | – | 58 nM |
| 260 nM | 100 nM | 7700 nM | NC(=O)[C@@H]1CC[C@@H]2CN1C(=O)N2OS(=O)(=O)O (relative stereo) [AVIBACTAM] | 3 nM | 170 nM | 5 nM | 8 nM |

| Compound | Ki [5] | IC50 [6] | Ki [7] | IC50 [1] | IC50 [2] | IC50 [3] | IC50 [4] |
| --- | --- | --- | --- | --- | --- | --- | --- |
| C[C@]1(Cn2ccnn2)[C@H](C(=O)O)N2C(=O)C[C@H]2S1(=O)=O [TAZOBACTAM] | 30 nM | – | – | 55 nM | 50000 nM | 6 nM | 32 nM |

Reference: ChEMBL document CHEMBL1687818, “Mechanistic studies of the inactivation of TEM-1 and P99 by NXL104, a novel non-beta-lactam beta-lactamase inhibitor” (Antimicrob Agents Chemother, 2010)
